Test results: ChEMBL document CHEMBL2390869, “Evolution of novel tricyclic CRTh2 receptor antagonists from a (E)-2-cyano-3-(1H-indol-3-yl)acrylamide scaffold” (Bioorg Med Chem Lett, 2013)

Biological target: T1, Prostaglandin D2 receptor 2 (Homo sapiens, UniProt Q9Y5Y4)
T1 sequence (Q9Y5Y4 whole entry): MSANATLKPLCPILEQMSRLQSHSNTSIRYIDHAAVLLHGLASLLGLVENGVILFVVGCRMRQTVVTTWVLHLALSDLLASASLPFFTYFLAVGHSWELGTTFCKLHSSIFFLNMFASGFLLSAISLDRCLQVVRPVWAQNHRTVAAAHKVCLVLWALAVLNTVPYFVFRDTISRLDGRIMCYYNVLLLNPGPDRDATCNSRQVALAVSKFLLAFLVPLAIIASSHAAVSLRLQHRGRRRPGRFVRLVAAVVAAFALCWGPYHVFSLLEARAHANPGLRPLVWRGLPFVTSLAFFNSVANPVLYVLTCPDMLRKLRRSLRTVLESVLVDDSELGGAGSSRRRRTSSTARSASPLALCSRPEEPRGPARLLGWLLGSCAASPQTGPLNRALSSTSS
Assay: Displacement of [3H]PGD2 from human CRTh2 receptor
Outline: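 Human CRTh2 binding assay run in assay buffer. IC50 reported as the mean of at least three experiments.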

Row | IC50 | SMILES
1 | 10 nM | CN(C(=O)/C(C#N)=C/c1cn(CC(=O)O)c2cccc(F)c12)c1ccccc1
2 | 10 nM | CN(C(=O)/C(C#N)=C/c1cn(CC(=O)O)c2ccc(F)cc12)c1ccccc1
3 | 45 nM | CN(C(=O)/C(C#N)=C/c1cn(CC(=O)O)c2cc(F)ccc12)c1ccccc1
4 | 100 nM | CN(C(=O)/C(C#N)=C/c1cn(CC(=O)O)c2c(F)cccc12)c1ccccc1
5 | 5 nM | CN(C(=O)/C(C#N)=C/c1cn(CC(=O)O)c2cccc(Cl)c12)c1ccccc1
6 | 7 nM | CN(C(=O)/C(C#N)=C/c1cn(CC(=O)O)c2ccc(Cl)cc12)c1ccccc1
7 | 290 nM | CN(C(=O)/C(C#N)=C/c1cn(CC(=O)O)c2cc(Cl)ccc12)c1ccccc1
8 | 50 nM | CN(C(=O)/C(C#N)=C/c1cn(CC(=O)O)c2c(Cl)cccc12)c1ccccc1
9 | 7 nM | Cc1ccc2c(c1)c(/C=C(\C#N)C(=O)N(C)c1ccccc1)cn2CC(=O)O
10 | 690 nM | Cc1ccc2c(/C=C(\C#N)C(=O)N(C)c3ccccc3)cn(CC(=O)O)c2c1
11 | 140 nM | Cc1cccc2c(/C=C(\C#N)C(=O)N(C)c3ccccc3)cn(CC(=O)O)c12
12 | 490 nM | O=C(O)Cn1c2ccccc2c2cc(C(=O)Nc3ccccc3)ccc21
13 | 430 nM | O=C(O)Cn1c2c(c3ccccc31)CN(C(=O)Nc1ccccc1)CC2
14 | 200 nM | O=C(O)Cn1c2c(c3ccccc31)CN(C(=O)Cc1ccccc1)CC2
15 | 1600 nM | CC(=O)N1CCc2c(c3ccccc3n2CC(=O)O)C1
16 | 210 nM | CCCCCC(=O)N1CCc2c(c3ccccc3n2CC(=O)O)C1
17 | 145 nM | O=C(O)Cn1c2c(c3ccccc31)CC(C(=O)Nc1ccccc1)CC2 (racemic)
